As usually defined, the inhibition is the relative decrease from the control value, in per cent.

Type in all cases: functional
In assay [1] the target is T1, Ornithine decarboxylase (Mus musculus) (UniProt P00860).
T1 sequence (whole entry): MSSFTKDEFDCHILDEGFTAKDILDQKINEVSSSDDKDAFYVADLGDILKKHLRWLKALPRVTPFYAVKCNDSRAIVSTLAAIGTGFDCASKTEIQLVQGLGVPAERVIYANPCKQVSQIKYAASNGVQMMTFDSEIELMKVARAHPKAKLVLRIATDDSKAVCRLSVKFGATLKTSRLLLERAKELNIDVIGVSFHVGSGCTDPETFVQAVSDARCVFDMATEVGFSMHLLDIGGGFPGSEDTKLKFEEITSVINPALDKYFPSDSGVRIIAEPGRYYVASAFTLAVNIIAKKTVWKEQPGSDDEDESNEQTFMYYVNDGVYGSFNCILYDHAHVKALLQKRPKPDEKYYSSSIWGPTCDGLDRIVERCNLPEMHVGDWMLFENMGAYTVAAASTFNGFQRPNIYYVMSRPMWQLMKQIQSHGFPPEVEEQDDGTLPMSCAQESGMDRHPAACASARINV
Nature of the assay: Inhibition of TPA induced ODC(Ornithine decarboxylase) activity in mice epidermis at 34 nmol in the presence of TPA. An outline of the steps:
(§1)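 Mouse epidermis in vivo: retinoid applied to shaved back 1 h before topical 10 nmol TPA. Mice killed 5 h after TPA. Epidermis separated, homogenized and centrifuged at 30000 g. Soluble ODC activity measured as nmol CO2 released per 30 or 60 min per mg protein. Values are mean ± SE of three groups of three mice. Percent inhibition = (acetone+TPA ODC − retinoid ODC)/(acetone+TPA ODC) × 100.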

Assay [2] concerns the target T1, Ornithine decarboxylase (Mus musculus). Nature of the assay: Inhibition of TPA induced ODC(Ornithine decarboxylase) activity in mice epidermis at 34 nmol in the presence of TPA compared to control value. An outline of the steps:
as §1

Assay [3] shares this target. Nature of the assay: Inhibition of TPA induced ODC(Ornithine decarboxylase) activity in mice epidermis at 34 nmol in the presence of trans-retinoic acid + TPA compared to control value. An outline of the steps: as §1
Assay [4] has the same target. Briefly: Inhibition of TPA induced ODC(Ornithine decarboxylase) activity in mice epidermis at 0 nmol in the presence of acetone+TPA. An outline of the steps:
as §1

Assay [5] shares this target. Briefly: Inhibition of TPA induced ODC(Ornithine decarboxylase) activity in mice epidermis at 34 nmol in the presence of trans-retinoic acid + TPA. An outline of the steps: as §1
For assay [6] the target is unchanged. Nature of the assay: Inhibition of TPA induced ODC(Ornithine decarboxylase) activity in mice epidermis at 17 nmol in the presence of TPA compared to control value. An outline of the steps:
as §1

Assay [7] shares this target. Briefly: Inhibition of TPA induced ODC(Ornithine decarboxylase) activity in mice epidermis at 17 nmol in the presence of 13-cis-retinoic acid + TPA compared to control value. An outline of the steps:
as §1

The target is the same in assay [8]. Briefly: Inhibition of TPA induced ODC(Ornithine decarboxylase) activity in mice epidermis at 0 nmol in the presence of acetone. An outline of the steps:
as §1

Assay [9] shares this target. Nature of the assay: Inhibition of TPA induced ODC(Ornithine decarboxylase) activity in mice epidermis at 0 nmol in the presence of acetone + TPA. An outline of the steps: as §1
For assay [10] the target is unchanged. Briefly: Inhibition of TPA induced ODC(Ornithine decarboxylase) activity in mice epidermis at 17 nmol in the presence of TPA. An outline of the steps: as §1
Assay [11] shares this target. Nature of the assay: Inhibition of TPA induced ODC(Ornithine decarboxylase) activity in mice epidermis at 17 nmol in the presence of 13-cis-retinoic acid + TPA. An outline of the steps:
as §1

Assay [12] shares this target. Briefly: Inhibition of TPA induced ODC(Ornithine decarboxylase) activity in mice epidermis at 0 nmol in the presence of acetone+ TPA. An outline of the steps: as §1

As to `C/C(=C\c1ccc(C=O)cc1)c1ccc2c(c1)C(C)(C)CCO2`, the ODC activity ((nM of CO2) hr-1 (mg of protein)-1) in assay [1] came to 3.5. Besides, the inhibition in assay [2] was found to be 34%.

`C/C(=C\c1ccc(CO)cc1)c1ccc2c(c1)C(C)(C)CCO2`: the ODC activity ((nM of CO2) hr-1 (mg of protein)-1) in assay [1] was 1.7. Besides, the inhibition in assay [2] turned out to be 68%; in assay [3] it was 81%. The ODC activity amounted to 5.3 in assay [4] and 1 in assay [5].

For the molecule `CC(/C=C/C=C(\C)c1ccc2c(c1)C(C)(C)CCS2)=C\C(=O)O`, the inhibition in assay [6] and in assay [7] was 89% in each case. Moreover, the ODC activity ((nM of CO2) 30min-1 (mg of protein)-1) in assay [8] was 0; in [9] it was 0.9; in [10], 0.1; in assay [11], 0.1.

For `COC(=O)c1ccc(/C=C(\C)c2ccc3c(c2)C(C)(C)CO3)cc1`, the ODC activity ((nM of CO2) hr-1 (mg of protein)-1) in [1] was determined as 1.5. Besides, in assay [2], the inhibition came to 72%.

With `C/C(=C\c1ccc(C#N)cc1)c1ccc2c(c1)C(C)(C)CCO2`, in assay [1], the ODC activity ((nM of CO2) hr-1 (mg of protein)-1) was 1.77. Moreover, in assay [2], the inhibition was determined as 0%.

For the molecule `CC(/C=C/C=C(\C)c1ccc2c(c1)C(C)(C)CCO2)=C\C(=O)O`, the ODC activity ((nM of CO2) hr-1 (mg of protein)-1) in [1] came out at 1.4. Moreover, the inhibition in [2] worked out at 74%.

Turning to `COC(=O)c1ccc(/C=C(\C)c2ccc3c(c2)C(C)(C)CCO3)cc1`, the inhibition in [7] worked out at 92%; in assay [2] it was 43%. Also, the results for the ODC activity ((nM of CO2) hr-1 (mg of protein)-1) in assay [1], in assay [12] and in [11] were 0.95, 1.67 and 0.14, respectively.

Consider `CCOC(=O)/C=C(C)/C=C/C=C(\C)c1ccc2c(c1)C(C)(C)CCS2`, for which the inhibition in assay [6] stood at 100%. In addition, the ODC activity ((nM of CO2) 30min-1 (mg of protein)-1) in assay [8] and in [10] was 0 each time.

For `CC(/C=C/C=C(\C)c1ccc2c(c1)C(C)(C)CCS2)=C\C(=O)OCCN1C(=O)c2ccccc2C1=O`, the ODC activity ((nM of CO2) hr-1 (mg of protein)-1) in [1] came to 0.97. For the same molecule, the inhibition in assay [2] turned out to be 42%.

The values are drawn from ChEMBL document CHEMBL1123815, “Heteroarotinoids. Synthesis, characterization, and biological activity in terms of an assessment of these systems to inhibit the induction of ornithine decarboxylase activity and to induce terminal differentiation of HL-60 cells” (J Med Chem, 1987).
